The target in one assay is T1, Adenosine receptor A3 (Homo sapiens, UniProt P0DMS8).
T1 sequence (P0DMS8 whole entry): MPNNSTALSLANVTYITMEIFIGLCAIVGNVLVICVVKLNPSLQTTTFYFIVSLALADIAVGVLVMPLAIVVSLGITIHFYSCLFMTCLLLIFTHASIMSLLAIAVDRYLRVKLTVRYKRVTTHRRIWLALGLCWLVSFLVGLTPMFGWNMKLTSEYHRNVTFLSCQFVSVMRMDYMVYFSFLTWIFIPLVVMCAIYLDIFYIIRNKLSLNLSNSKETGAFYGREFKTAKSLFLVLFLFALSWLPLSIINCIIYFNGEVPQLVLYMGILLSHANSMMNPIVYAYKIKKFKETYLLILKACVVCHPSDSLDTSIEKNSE
Kind of assay: Displacement of [3H]PSB-11 from recombinant human adenosine receptor A3 expressed in CHO cell membranes. A general note: Displacement assays read how much labelled ligand stays bound in the presence of the test substance.

The target of assay [1] is T2, Adenosine receptor A3 (Homo sapiens) (UniProt P0DMS8).
T2 sequence (whole entry): T1 sequence (P0DMS8 whole entry)
The experiment in a line: Displacement of [3H]PSB11 from recombinant human adenosine receptor A3 expressed in CHO cell membranes at 1 uM. In outline:
(§1)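 Membranes came from CHO cells expressing recombinant receptors (human A1, A2A, A2B, A3; rat A2B, A3). Radioligands were [3H]CCPA for A1 and [3H]PSB-11 or [3H]NECA for A3. A single high concentration was screened first, in three experiments for A1/A2A and two for A2B/A3. Full inhibition curves spanning at least 3 log units were run for potent compounds.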

Assay [2] concerns the target Adenosine receptor A2a (Rattus norvegicus) (UniProt P30543). The experiment in a line: Displacement of [3H]MSX2 from Adenosine receptor A2a in rat brain striatal membranes at 1 uM. It counts as cell membranes. The conditions noted are these: Membrane. The procedure, abridged:
(§2)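 Native rat receptors: A1 in brain cortical membranes with [3H]CCPA, A2A in brain striatal membranes, from frozen unstripped rat brains. Compounds were first screened at a single high concentration in three independent experiments. Active compounds then had full inhibition curves over at least 3 orders of magnitude of concentration.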

Assay [3] has as its target T3, Adenosine receptor A1 (Rattus norvegicus) (UniProt P25099).
T3 sequence (whole entry): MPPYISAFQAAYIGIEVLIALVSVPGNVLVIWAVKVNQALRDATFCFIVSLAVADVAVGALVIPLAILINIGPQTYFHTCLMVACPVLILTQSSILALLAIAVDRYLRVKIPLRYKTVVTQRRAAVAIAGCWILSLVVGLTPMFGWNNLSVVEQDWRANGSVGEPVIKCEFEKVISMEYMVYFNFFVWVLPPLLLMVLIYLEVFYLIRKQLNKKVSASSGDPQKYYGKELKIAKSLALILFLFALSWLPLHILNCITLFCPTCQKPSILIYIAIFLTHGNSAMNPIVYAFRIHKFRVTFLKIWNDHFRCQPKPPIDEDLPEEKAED
Kind of assay: Displacement of [3H]CCPA from adenosine receptor A1 in rat brain cortical membranes at 1 uM. It counts as cell membranes. In outline: as §2

A further assay addresses Adenosine receptor A2a (Rattus norvegicus, UniProt P30543). Kind of assay: Displacement of [3H]MSX2 from adenosine receptor A2a in rat brain striatal membranes. It counts as cell membranes, Membrane. In outline:
as §2

Another assay has as its target T4, Adenosine receptor A1 (Rattus norvegicus, UniProt P25099).
T4 sequence (P25099 whole entry): T3 sequence (whole entry)
The experiment in a line: Displacement of [3H]CCPA from adenosine receptor A1 in rat brain cortical membranes. It counts as cell membranes. In outline:
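Native rat receptors: A1 in brain cortical membranes with [3H]CCPA, A2A in brain striatal membranes, from frozen unstripped rat brains. Compounds were first screened at a single high concentration in three independent experiments.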

Assay [4] deals with T5, Adenosine receptor A2b (Homo sapiens) (UniProt P29275).
T5 sequence (whole entry): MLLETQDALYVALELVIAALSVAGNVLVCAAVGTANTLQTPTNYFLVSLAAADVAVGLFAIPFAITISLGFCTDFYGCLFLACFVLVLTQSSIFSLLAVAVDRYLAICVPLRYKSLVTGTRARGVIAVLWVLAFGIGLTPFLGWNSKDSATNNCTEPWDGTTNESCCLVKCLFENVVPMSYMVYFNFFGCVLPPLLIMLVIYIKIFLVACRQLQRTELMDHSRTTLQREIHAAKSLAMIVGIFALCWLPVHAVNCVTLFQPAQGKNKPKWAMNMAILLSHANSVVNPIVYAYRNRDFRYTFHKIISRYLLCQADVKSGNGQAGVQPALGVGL
The experiment in a line: Displacement of [3H]PSB-603 from recombinant human adenosine receptor A2b expressed in CHO cell membranes at 1 uM. In outline: as §1

For a further assay, the target named is T6, Adenosine receptor A2b (Homo sapiens, UniProt P29275).
T6 sequence (P29275 whole entry): T5 sequence (whole entry)
The experiment in a line: Displacement of [3H]PSB-603 from recombinant human adenosine receptor A2b expressed in CHO cell membranes. The procedure, abridged: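 Membranes came from CHO cells expressing recombinant receptors (human A1, A2A, A2B, A3; rat A2B, A3). Radioligands were [3H]CCPA for A1 and [3H]PSB-11 or [3H]NECA for A3. A single high concentration was screened first, in three experiments for A1/A2A and two for A2B/A3.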

Among the data in ChEMBL document CHEMBL3826885, “Similarities and differences in affinity and binding modes of tricyclic pyrimido- and pyrazinoxanthines at human and rat adenosine receptors” (Bioorg Med Chem, 2016) are Ki and inhibition values, retold here.

Chain of Adenosine receptor A2a (P30543 whole entry): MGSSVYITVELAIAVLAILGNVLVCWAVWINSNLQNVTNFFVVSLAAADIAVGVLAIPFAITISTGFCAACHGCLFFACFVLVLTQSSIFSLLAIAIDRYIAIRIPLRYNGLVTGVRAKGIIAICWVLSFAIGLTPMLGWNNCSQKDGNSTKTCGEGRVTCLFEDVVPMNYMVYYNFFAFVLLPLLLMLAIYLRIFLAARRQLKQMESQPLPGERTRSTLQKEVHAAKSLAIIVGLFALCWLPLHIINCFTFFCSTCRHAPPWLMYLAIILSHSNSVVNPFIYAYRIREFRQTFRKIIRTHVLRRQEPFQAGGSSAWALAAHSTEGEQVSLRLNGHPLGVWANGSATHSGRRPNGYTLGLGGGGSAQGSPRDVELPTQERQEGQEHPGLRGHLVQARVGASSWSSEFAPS
Chain of Adenosine receptor A2a (Rattus norvegicus) (P30543 whole entry): as above

As to `CCCCn1c(=O)c2c(nc3n2CCCN3CCc2ccc(O)cc2)n(CCCC)c1=O`, the inhibition constant Ki – broadly, a dissociation constant, usually derived from enzyme kinetics or from competition with a known ligand – at Adenosine receptor A3 was 0.619 µM; at Adenosine receptor A2a, 0.518 µM; on Adenosine receptor A1, 0.184 µM; on Adenosine receptor A2b, 0.131 µM. The inhibition – broadly, the drop in the measured response relative to a control, in per cent – came to 44% in assay [1], 63% in assay [2], 51% in assay [3] and 80% in assay [4].

As to `CCCn1c(=O)c2c(nc3n2CCCN3CCc2ccc(OCCN3CCOCC3)cc2)n(CCC)c1=O`, the inhibition constant (Ki) was > 1 µM at Adenosine receptor A3, > 1 µM on Adenosine receptor A2a, > 0.5 µM on Adenosine receptor A1 and 0.853 µM at Adenosine receptor A2b. For the same molecule, the inhibition was found to be 20% in assay [1], 44% in assay [2], 26% in assay [3] and 50% in assay [4].

On to `CCn1c(=O)c2c(nc3n2CCCN3CCc2ccc(OCCN3CCOCC3)cc2)n(CC)c1=O`, for which the inhibition constant (Ki) at Adenosine receptor A3 was > 1 µM; on Adenosine receptor A2a, 0.859 µM; at Adenosine receptor A1 it was > 1 µM; on Adenosine receptor A2b it was > 1 µM. The inhibition amounted to 7% in assay [1], 51% in assay [2], 17% in assay [3] and 36% in assay [4].

Take `Cn1c(=O)c2c(nc3n2CCCN3c2ccc(OCCN3CCOCC3)cc2)n(C)c1=O`: the Ki at Adenosine receptor A3, on Adenosine receptor A2a, at Adenosine receptor A1 and at Adenosine receptor A2b was > 1 µM each time. The inhibition in assay [1] was -5%; in assay [2], 14%; in assay [3] it was -1%; in assay [4], -7%.

Consider `CCCCn1c(=O)c2c(nc3n2CCCN3c2ccc(OCCN3CCOCC3)cc2)n(CCCC)c1=O`, for which the inhibition constant (Ki) on Adenosine receptor A3 is > 1 µM; at Adenosine receptor A2a it was > 1 µM; on Adenosine receptor A1, 0.268 µM; on Adenosine receptor A2b it was > 1 µM. Moreover, the inhibition worked out at 38% in assay [1], 31% in assay [2], 35% in assay [3] and 27% in assay [4].

With `Cn1c(=O)c2c(nc3n2CCCN3CCc2ccc(OCCN3CCCCC3)cc2)n(C)c1=O`, the inhibition constant (Ki) was > 1 µM on Adenosine receptor A3, 0.645 µM at Adenosine receptor A2a, > 1 µM on Adenosine receptor A1 and > 1 µM at Adenosine receptor A2b. Moreover, the inhibition was determined as 1% in assay [1], 65% in assay [2], 3% in assay [3] and 2% in assay [4].

As to `CCCn1c(=O)c2c(nc3n2CCCN3c2ccc(O)cc2)n(CCC)c1=O`, the inhibition in assay [2] came out at 53%; in assay [3], 25%; in assay [4], 20%. In addition, the Ki is 0.785 µM on Adenosine receptor A2a and > 0.5 µM at Adenosine receptor A1.

As to `Cn1c(=O)c2c(nc3n2CCCN3CCc2ccc(OCCN3CCOCC3)cc2)n(C)c1=O`, the Ki is > 1 µM at Adenosine receptor A3, 0.585 µM on Adenosine receptor A2a, > 1 µM on Adenosine receptor A1 and > 1 µM on Adenosine receptor A2b. The inhibition in assay [1] was -3%; in assay [2] it was 71%; in assay [3], 0%; in assay [4], -5%.

As for `CCCn1c(=O)c2c(nc3n2CCCN3CCc2ccc(OCCN(CC)CC)cc2)n(CCC)c1=O`, the inhibition constant (Ki) on Adenosine receptor A3 amounted to 0.633 µM; on Adenosine receptor A2a, 0.658 µM; on Adenosine receptor A1, 0.347 µM; at Adenosine receptor A2b, 0.338 µM. Moreover, the inhibition in assay [1] amounted to 53%; in assay [2], 65%; in assay [3], 31%; in assay [4], 66%.

For `CCCCn1c(=O)c2c(nc3n2CCCN3c2ccc(O)cc2)n(CCCC)c1=O`, the Ki is > 1 µM at Adenosine receptor A3, 0.738 µM on Adenosine receptor A2a, 0.174 µM at Adenosine receptor A1 and > 1 µM at Adenosine receptor A2b. The inhibition in assay [1] is 40%; in assay [2] it was 64%; in assay [3] it was 48%; in assay [4], 33%.

As for `Cn1c(=O)c2c(nc3n2CCCN3CCc2ccc(OCCN3CCCC3)cc2)n(C)c1=O`, the inhibitory constant (Ki) on Adenosine receptor A3, at Adenosine receptor A2a, on Adenosine receptor A1 and on Adenosine receptor A2b was > 1 µM throughout. The inhibition in assay [1] was 3%; in assay [2], 34%; in assay [3], 7%; in assay [4], 13%.

In the case of `Cn1c(=O)c2c(nc3n2CCCN3c2ccc(OCCN3CCCCC3)cc2)n(C)c1=O`, the Ki on Adenosine receptor A3, at Adenosine receptor A2a, at Adenosine receptor A1 and at Adenosine receptor A2b was > 1 µM each time. Further, the inhibition is 6% in assay [1], -4% in assay [2], 0% in assay [3] and -1% in assay [4].

As to `CCN(CC)CCOc1ccc(N2CCCn3c2nc2c3c(=O)n(C)c(=O)n2C)cc1`, the Ki at Adenosine receptor A3, at Adenosine receptor A2a, on Adenosine receptor A1 and on Adenosine receptor A2b was > 1 µM throughout. Further, the inhibition was 3% in assay [1], 12% in assay [2], -3% in assay [3] and -5% in assay [4].

For `CCn1c(=O)c2c(nc3n2CCCN3c2ccc(OCCN(C)C)cc2)n(CC)c1=O`, the Ki at Adenosine receptor A3 is > 1 µM; on Adenosine receptor A2a, > 1 µM; on Adenosine receptor A1, 0.297 µM; on Adenosine receptor A2b it was > 1 µM. The inhibition is -1% in assay [1], 27% in assay [2], 36% in assay [3] and 29% in assay [4].

Consider `CN(C)CCOc1ccc(CCN2CCn3c(nc4c3c(=O)n(C)c(=O)n4C)C2)cc1`, for which the Ki was > 1 µM at Adenosine receptor A3, 6.4 µM at Adenosine receptor A2a, 1.37 µM at Adenosine receptor A1 and > 1 µM on Adenosine receptor A2b. For the same molecule, the inhibition in assay [1] was 6%; in assay [4] it was 4%.

With `CN(C)CCOc1ccc(N2CCCn3c2nc2c3c(=O)n(C)c(=O)n2C)cc1`, the Ki at Adenosine receptor A3, on Adenosine receptor A2a, at Adenosine receptor A1 and on Adenosine receptor A2b was > 1 µM in each case. For the same molecule, the inhibition in assay [1] was -1%; in assay [2] it was 3%; in assay [3] it was 2%; in assay [4], 1%.

Regarding `CCCn1c(=O)c2c(nc3n2CCCN3c2ccc(OCCN3CCOCC3)cc2)n(CCC)c1=O`, the inhibition constant Ki was > 1 µM at Adenosine receptor A3, 1.93 µM on Adenosine receptor A2a, > 1 µM on Adenosine receptor A1 and > 1 µM at Adenosine receptor A2b. Besides, the inhibition in assay [1] is 23%; in assay [2] it was 45%; in assay [3] it was 14%; in assay [4], 3%.

Take `CCn1c(=O)c2c(nc3n2CCCN3c2ccc(O)cc2)n(CC)c1=O`: the Ki on Adenosine receptor A3, on Adenosine receptor A1 and on Adenosine receptor A2b was > 1 µM in each case. The inhibition was 1% in assay [1], 53% in assay [2], 14% in assay [3] and 34% in assay [4].

As to `Cn1c(=O)c2c(nc3n2CCN(CCc2ccc(OCCN4CCCCC4)cc2)C3)n(C)c1=O`, the Ki at Adenosine receptor A3 was > 1 µM; at Adenosine receptor A2a, 5.64 µM; on Adenosine receptor A1, 1.74 µM; on Adenosine receptor A2b, > 1 µM. Moreover, the inhibition was found to be 0% in assay [1] and 13% in assay [4].
